Measured values from different studies.
Organic anion transporter 3: Organic anion transporter 3 (Mus musculus, UniProt O88909)
PTGS1: Prostaglandin G/H synthase 1 (PTGS1, Ovis aries, UniProt P05979)

| SMILES | target | read-out | mode | technique | notes | measurement | result |
| --- | --- | --- | --- | --- | --- | --- | --- |
| O=c1cc(-c2ccc(O)cc2)oc2c([C@@H]3OC[C@H](O)[C@H](O)[C@H]3O)c(O)c([C@@H]3O[C@H](CO)[C@@H](O)[C@H](O)[C@H]3O)c(O)c12 | Calcium/calmodulin-dependent protein kinase type II subunit delta (CAMK2D, Homo sapiens, UniProt Q13557) | binding | – | SPR | – | Kd | 140 µM |
| CC1(CN)CCN(c2cnc3c(Sc4ccncc4Cl)n[nH]c3n2)CC1 | Tyrosine-protein phosphatase non-receptor type 11 (PTPN11, Homo sapiens, UniProt Q06124) | enzyme activity | inhibitor | – | – | IC50 | > 100 µM |
| COc1cc(C(=O)OCCCN2CCCN(CCCOC(=O)c3cc(OC)c(OC)c(OC)c3)CC2)cc(OC)c1OC | Equilibrative nucleoside transporter 2 (Homo sapiens, UniProt Q14542) | transporter uptake | inhibitor | radiometric | oocytes | IC50 | 256 µM |
| N=c1c[n+](N2CCOCC2)[n-]o1 | NAD-dependent protein deacetylase sirtuin-3, mitochondrial (SIRT3, Homo sapiens, UniProt Q9NTG7) | enzyme activity | inhibitor | – | – | IC50 | 35 µM |
| Nc1ncnc2c1ncn2[C@@H]1O[C@H](CO)[C@@H](O)[C@H]1O | Organic anion transporter 3 | transporter uptake | inhibitor | radiometric | oocytes | IC50 | 930 µM |
| COc1ccc(-n2c(-c3ccccc3)csc2=NN=Cc2c(C)ccc(C(C)C)c2O)cc1 | PTGS1 | enzyme activity | inhibitor | absorbance | – | IC50 | 14.3 µM |
| CCCC(=O)NCCCN1CCc2c([nH]c3ccc(Cl)cc23)C1 | Sodium-dependent serotonin transporter (SLC6A4, Homo sapiens, UniProt P31645) | transporter uptake | inhibitor | – | – | IC50 | 96.2 µM |
| Cn1c(=O)c2c(ncn2C)n(C)c1=O | Organic anion transporter 3 | transporter uptake | inhibitor | radiometric | oocytes | IC50 | 7.5 µM |
| COc1ccc(-c2csc(=NN=Cc3c(C)ccc(C(C)C)c3O)n2-c2ccccc2Cl)cc1 | PTGS1 | enzyme activity | inhibitor | absorbance | – | IC50 | 9.87 µM |
| CC(=O)N[C@H]1C(O)O[C@H](CO)[C@@H](O[C@@H]2O[C@H](CO)[C@H](O)[C@H](O)[C@H]2O)[C@@H]1O (stereo partly shown) | Galectin-7 (LGALS7, Homo sapiens, UniProt P47929) | binding | – | ITC | – | Kd | 225 µM |
